Data published in ChEMBL document CHEMBL4145554, “Structure-activity relationships of talaumidin derivatives: Their neurite-outgrowth promotion in vitro and optic nerve regeneration in vivo” (Eur J Med Chem, 2018).
Active and inactive are the calls of the source. No cut-off for these calls is given here.

Tested on: Mus musculus
Test: In vivo neurite-outgrowth promoting activity in C57BL/6 mouse assessed as regeneration of injured optic nerve by measuring GAP-43 positive axons extending over injury site at 30 uM measured 2 weeks post optic nerve injury by fluorescence microscopic method
Type: functional, organism-based
Summary of the method: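 Male mice, 9 weeks old, anesthetized with intraperitoneal sodium pentobarbital (30e40 mg/kg); optic nerve crushed with forceps 1 mm behind the eyeball. Longitudinal […] cryosections (OCT) stained with anti-GAP43 (1:250) plus fluorescent secondary; regenerating axons counted manually at […] from injury site, ≥8 sections per condition, 6 mice/group; Dunnett's t-test versus injury.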

| Structure (SMILES) | Activity |
| --- | --- |
| COc1cc(C2OC(c3ccc4c(c3)OCO4)C(C)C2C)ccc1O (racemic) | Active |
| COc1cc([C@H]2O[C@H](c3ccc4c(c3)OCO4)[C@@H](C)[C@@H]2C)ccc1O | Active |

Tested on: PC-12
Test: Neurite-outgrowth promoting activity in NGF-differentiated rat PC12 cells assessed as increase in neurite length at 30 uM after 4 days by methylene blue staining based phase contrast microscopic method
Type: functional, cell-based
Summary of the method: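 Cells seeded at 8 × 10^3 cells/cm2 in DMEM/10% HS/5% FBS/antibiotics, 24 h, 37 °C, 5% CO2; medium then switched to DMEM/2% HS/1% FBS with test sample plus 2 ng/mL NGF for 4 days, triplicate wells. Fixed in 4% paraformaldehyde, methylene blue stained; longest neurite of 5 differentiated cells in 5 random images per well measured, ≥100 cells per sample; Dunnett's t-test.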

| Structure (SMILES) | Activity |
| --- | --- |
| COc1ccc([C@H]2O[C@@H](c3ccc(OC)cc3)[C@@H](C)[C@H]2C)cc1 | Active |
| COc1ccc(-c2oc(-c3ccc(OC)cc3)c(C)c2C)cc1 | Active |
| c1cc2c(cc1[C@@H]1CC[C@H](c3ccc4c(c3)OCO4)O1)OCO2 | Active |
| Cc1ccc([C@H]2O[C@@H](c3ccc(C)cc3)[C@@H](C)[C@H]2C)cc1 | Active |
| COc1cc([C@H]2O[C@@H](c3ccc(O)c(OC)c3)[C@@H](C)[C@H]2C)ccc1O | Active |
| COc1cc(C2OC(c3ccc4c(c3)OCO4)C(C)C2C)ccc1O (racemic) | Active |
| Cc1c(-c2ccc3c(c2)OCO3)oc(-c2ccc3c(c2)OCO3)c1C | Active |
| COc1cc([C@H]2O[C@H](c3ccc4c(c3)OCO4)[C@@H](C)[C@@H]2C)ccc1O | Active |
| COc1cc(-c2oc(-c3ccc(O)c(OC)c3)c(C)c2C)ccc1O | Active |
| Cc1ccc(-c2oc(-c3ccc(C)cc3)c(C)c2C)cc1 | Active |
| C[C@@H]1[C@H](C)[C@H](c2ccc(O)cc2)O[C@@H]1c1ccc(O)cc1 | Active |
| C[C@@H]1[C@H](C)CO[C@@H]1c1ccc2c(c1)OCO2 | inactive |
| Cc1c(-c2ccc(O)cc2)oc(-c2ccc(O)cc2)c1C | Active |
| COc1cc(-c2oc(-c3ccc4c(c3)OCO4)c(C)c2C)ccc1O | Active |
| COc1cc([C@H]2O[C@@H](c3ccc4c(c3)OCO4)[C@@H](C)[C@H]2C)ccc1O | Active |
